Measurements collected from several papers.
Compare with care: the assays were run in different laboratories.
Target: Homeodomain-interacting protein kinase 2 (HIPK2, Homo sapiens, UniProt Q9H2X6)
Observed: enzyme activity
Mode: inhibitor

| SMILES | method | tested at | remaining activity [%] |
| --- | --- | --- | --- |
| O=C(O)c1ccc2c(c1)nc(NCCc1ccccc1)c1ccncc12 | radiometric | 1 µM | 4 |
| Nc1nc(Nc2ccccc2)sc1C(=O)c1c(F)cccc1F | – | 10 µM | 16 |
| CC(C)(O)[C@H]1CC[C@H](Nc2ccc3ncc(-c4cccc(C(F)(F)F)c4)n3n2)CC1 | – | 1 µM | 70.3 |
| Nc1nc(NC2CCCCC2)sc1C(=O)c1ccccc1 | – | 10 µM | 64 |
| Cn1c(=O)n(-c2ccc(C(C)(C)C#N)cc2)c2c3cc(-c4cnc5ccccc5c4)ccc3ncc21 | – | 10 µM | 101 |
| O=C(O)c1ccc2c(c1)nc(NCCc1cccc(F)c1)c1ncncc12 | radiometric | 1 µM | 6 |
| CCN(CC)c1ccc(C2=NNC(=O)CC2C)cc1[N+](=O)[O-] (stereo not drawn) | – | 10 µM | 106 |
| Cc1sc(C(=O)NC2COC2)cc1-n1cc(NC(=O)Nc2c(F)cccc2Cl)cn1 | – | 10 µM | 103 |
| Oc1cccc(-c2nc(N3CCOCC3)c3oc4ncccc4c3n2)c1 | – | 10 µM | 18 |
| O=C(O)c1ccc2c(c1)nc(Nc1ccc(Cl)cc1)c1ncncc12 | radiometric | 1 µM | -2 |
| CC(C)(C)c1nc(-c2cccc(NS(=O)(=O)c3c(F)cccc3F)c2F)c(-c2ccnc(N)n2)s1 | radiometric | 1 µM | 80 |
| Cc1cnc(NC2CCOCC2)nc1-n1cnc(C(=O)NC(CN)c2cc(F)cc(Cl)c2)c1 (stereo not drawn) | radiometric | 1 µM | 92 |
